# Assay results taken from ChEMBL document CHEMBL5154772, “Biological Investigation of a Water-Soluble Isoginkgetin-Phosphate Analogue, Targeting the Spliceosome with In Vivo Antitumor Activity” (J Med Chem, 2022).
# Calls of active or inactive are those of the source. The calls are words filed in the database; no cut-off is given here.
# Key:
# [1] = AUCextra in C57BL/6J mouse at 9.103 mg/kg, ip administered as single dose measured up to 24 hrs; type: ADME, organism-based; conditions: in vivo
# Method in brief: (§1)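 Single intraperitoneal dose in male C57BL/6J mice (12 per route). Tail-vein blood was collected under sodium heparin for plasma, with 3 mice sampled at each pair of times: 0.083/2, 0.25/4, 0.5/8 and 1/24 h. F denotes bioavailability.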
# [2] = Toxicity in C57BL/6 mouse assessed as change in body weight at 100 mg/kg, ip administered as single dose and measured after 15 days (reference value: 23.5 to 24.2 g); type: organism-based; conditions: in vivo, 360 h, time 15 day
# Method in brief: (§2)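 Female C57BL/6 mice given one IP injection of 100 µL, at 50, 100, 250 or 500 mg/kg in sterile PBS, two mice per dose; PBS-injected controls. Behaviour checked right after and at 30 min. Body weight recorded every 2–3 days for 15 days, then liver, spleen and kidneys weighed.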
# [3] = Antiproliferative activity against mouse MCA-205 cells assessed as decrease in cell viability at 10 uM measured after 72 hrs by MTT based colorimetric assay; type: functional
# [4] = Metabolic stability in mouse liver microsomes assessed as parent compound remaining incubated for 45 mins in presence of NADPH by HPLC-MS/MS analysis; type: ADME, Microsome; conditions: read-out: Stability
# Method in brief: (§3)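 Incubation with mouse or human liver microsomes for 45 min, with or without NADPH. Remaining parent compound was quantified over time by HPLC-MS/MS and expressed as % remaining; intrinsic clearance is given in μL/min/mg protein.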
# [5] = Metabolic stability in mouse liver microsomes assessed as intrinsic clearance incubated for 45 mins by HPLC-MS/MS analysis; type: ADME, Microsome; conditions: read-out: CLH; method in brief: as §3
# [6] = Stability in mouse plasma assessed as compound remaining incubated up to 2 hrs by HPLC-MS/MS analysis; type: ADME, cell-free; conditions: read-out: Stability
# Method in brief: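 Incubation in mouse or human plasma for up to 2 h, with compound remaining expressed as a percentage.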
# [7] = Plasma protein binding in human assessed as unbound fraction at 2 uM by rapid equilibrium dialysis based LC-MS/MS analysis; type: ADME, cell-free
# Method in brief: (§4)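 Binding was measured at 2 μM in triplicate by rapid equilibrium dialysis (8K MWCO). Quantification was by UPLC-MS/MS on a phenyl column in positive ESI MRM mode (m/z 727>567), with an ammonium formate pH 5 / 1,5-DMHA mobile phase at 50 °C. Both unbound fraction (fu) and % bound are reported.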
# [8] = Plasma protein binding in human at 2 uM by rapid equilibrium dialysis based LC-MS/MS analysis; type: ADME, cell-free; conditions: read-out: PPB (converted); method in brief: as §4
# [9] = target: Beta-1 adrenergic receptor (Homo sapiens) (UniProt P08588); test: Antagonist activity at ADRB1 (unknown origin) at 10 uM; type: functional; design: scale not given: the % may be the effect or the level left
# Sequence of Beta-1 adrenergic receptor (Homo sapiens) (P08588 whole entry, looked up): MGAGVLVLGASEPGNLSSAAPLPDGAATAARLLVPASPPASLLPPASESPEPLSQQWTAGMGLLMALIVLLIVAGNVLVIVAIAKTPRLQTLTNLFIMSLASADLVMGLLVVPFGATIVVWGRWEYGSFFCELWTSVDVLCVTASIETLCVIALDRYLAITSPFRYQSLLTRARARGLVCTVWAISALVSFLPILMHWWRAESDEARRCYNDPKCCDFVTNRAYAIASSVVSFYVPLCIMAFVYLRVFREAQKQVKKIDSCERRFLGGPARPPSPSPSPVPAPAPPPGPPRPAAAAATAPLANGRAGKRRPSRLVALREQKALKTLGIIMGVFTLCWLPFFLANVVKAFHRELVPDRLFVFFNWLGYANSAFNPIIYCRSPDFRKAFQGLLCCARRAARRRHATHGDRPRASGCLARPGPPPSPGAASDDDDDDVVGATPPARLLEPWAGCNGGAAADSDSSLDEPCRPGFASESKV
# Method in brief: (§5)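 Single-concentration safety screen at 10 μM across a 47-target panel. GPCRs were run in antagonist mode and enzymes in inhibitor mode.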
# [10] = target: cGMP-inhibited 3',5'-cyclic phosphodiesterase 3A (Homo sapiens) (UniProt Q14432); test: Inhibition of PDE3A (unknown origin) at 10 uM; method in brief: as §5
# Sequence of cGMP-inhibited 3',5'-cyclic phosphodiesterase 3A (Homo sapiens) (Q14432 whole entry): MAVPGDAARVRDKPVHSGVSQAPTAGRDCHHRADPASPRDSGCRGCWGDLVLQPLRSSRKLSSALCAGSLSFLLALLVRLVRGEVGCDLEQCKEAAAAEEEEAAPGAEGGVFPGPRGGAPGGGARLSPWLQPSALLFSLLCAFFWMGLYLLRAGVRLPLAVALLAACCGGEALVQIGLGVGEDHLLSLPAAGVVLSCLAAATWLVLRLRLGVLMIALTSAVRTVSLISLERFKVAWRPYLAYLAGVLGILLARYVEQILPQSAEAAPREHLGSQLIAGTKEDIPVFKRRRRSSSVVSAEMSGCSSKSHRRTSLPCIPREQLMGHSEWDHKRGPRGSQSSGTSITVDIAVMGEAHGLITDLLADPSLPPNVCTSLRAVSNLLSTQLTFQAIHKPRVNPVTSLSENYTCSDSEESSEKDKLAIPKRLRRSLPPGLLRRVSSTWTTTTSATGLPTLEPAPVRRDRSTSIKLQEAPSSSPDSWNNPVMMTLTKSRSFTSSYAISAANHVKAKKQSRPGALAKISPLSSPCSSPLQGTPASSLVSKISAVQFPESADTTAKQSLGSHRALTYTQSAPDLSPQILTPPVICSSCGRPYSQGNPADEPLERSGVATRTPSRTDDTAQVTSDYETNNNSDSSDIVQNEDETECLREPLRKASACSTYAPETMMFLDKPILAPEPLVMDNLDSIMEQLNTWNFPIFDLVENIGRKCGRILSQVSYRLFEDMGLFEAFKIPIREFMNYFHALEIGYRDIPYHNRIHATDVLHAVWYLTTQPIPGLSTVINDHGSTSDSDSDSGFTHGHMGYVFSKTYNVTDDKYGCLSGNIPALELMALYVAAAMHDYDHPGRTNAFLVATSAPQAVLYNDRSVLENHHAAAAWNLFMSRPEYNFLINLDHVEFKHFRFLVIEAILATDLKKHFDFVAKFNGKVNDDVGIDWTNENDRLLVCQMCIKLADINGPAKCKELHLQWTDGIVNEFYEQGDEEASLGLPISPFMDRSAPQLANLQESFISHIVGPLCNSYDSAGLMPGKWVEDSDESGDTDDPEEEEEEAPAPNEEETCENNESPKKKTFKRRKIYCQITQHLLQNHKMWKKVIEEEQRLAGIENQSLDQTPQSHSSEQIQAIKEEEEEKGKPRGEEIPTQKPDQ
# [11] = Tmax in C57BL/6J mouse at 9.103 mg/kg, ip administered as single dose measured up to 24 hrs; type: ADME, organism-based; conditions: in vivo; method in brief: as §1
# [12] = Half life in C57BL/6J mouse at 9.103 mg/kg, ip administered as single dose measured up to 24 hrs; type: ADME, organism-based; conditions: in vivo; method in brief: as §1
# [13] = Half life in C57BL/6J mouse at 0.711 mg/kg, iv administered as single dose measured up to 24 hrs; type: ADME, organism-based; conditions: in vivo
# Method in brief: (§6)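 Single intravenous dose. Mice were male C57BL/6J, 12 per route; tail-vein blood was collected under sodium heparin, with 3 mice sampled at each pair of times (0.083/2, 0.25/4, 0.5/8, 1/24 h). Dogs were male beagles (n=3); jugular blood was collected under K2 EDTA predose and at 0.083, 0.25, 0.5, 1, 2, 4, 6, 8 and 24 h. Plasma was prepared from the samples.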
# [14] = Half life in Beagle dog at 26.76 mg/kg, iv administered as single dose measured up to 24 hrs; type: ADME, organism-based, Canis lupus familiaris; conditions: in vivo; method in brief: as §6
# [15] = Oral bioavailability in C57BL/6J mouse at 9.103 mg/kg administered as single dose measured up to 24 hrs; type: ADME, organism-based; conditions: in vivo
# [16] = MRT(0 to t) in C57BL/6J mouse at 0.711 mg/kg, iv administered as single dose measured up to 24 hrs; type: ADME, organism-based; conditions: in vivo; method in brief: as §6
# [17] = AUCextra in Beagle dog at 26.76 mg/kg, iv administered as single dose measured up to 24 hrs; type: ADME, organism-based, Canis lupus familiaris; conditions: in vivo; method in brief: as §6
# [18] = Toxicity in C57BL/6 mouse assessed as change in liver weight at 100 mg/kg, ip administered as single dose and measured after 15 days (reference value: 1.2 to 1.3 g); type: organism-based; conditions: in vivo, 360 h, time 15 day; method in brief: as §2
# [19] = Toxicity in C57BL/6 mouse assessed as change in liver weight at 250 mg/kg, ip administered as single dose and measured after 15 days (reference value: 1.2 to 1.3 g); type: organism-based; conditions: in vivo, 360 h, time 15 day; method in brief: as §2
# [20] = Toxicity in C57BL/6 mouse assessed as change in spleen weight at 100 mg/kg, ip administered as single dose and measured after 15 days (reference value: 0.1 to 0.2 g); type: organism-based; conditions: in vivo, 360 h, time 15 day; method in brief: as §2
# [21] = Toxicity in C57BL/6 mouse assessed as change in spleen weight at 250 mg/kg, ip administered as single dose and measured after 15 days (reference value: […]); type: organism-based; conditions: in vivo, 360 h, time 15 day; method in brief: as §2
# [22] = Toxicity in C57BL/6 mouse assessed as change in kidney weight at 250 mg/kg, ip administered as single dose and measured after 15 days (reference value: 0.3 g); type: organism-based; conditions: in vivo, 360 h, time 15 day; method in brief: as §2
# [23] = Toxicity in C57BL/6 mouse assessed as change in kidney weight at 500 mg/kg, ip administered as single dose and measured after 15 days (reference value: 0.3 g); type: organism-based; conditions: in vivo, 360 h, time 15 day; method in brief: as §2
# [24] = tested on: MCA-205; test: Antitumour activity against mouse wild type MCA-205 cells implanted in C57BL/6 mouse assessed as decrease in tumour growth at 5 mg/kg,IT administered starting from day 7 post inoculation and thrice a week for 2 weeks; type: functional, organism-based
# Method in brief: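 MCA205 WT fibrosarcoma cells were inoculated subcutaneously into the right flank of female C57BL/6 mice. Dosing was 5 mg/kg intratumoral, three times per week for two weeks, starting day 7 post-inoculation; controls were untreated. Tumor area was recorded every 3–4 days, and tumor size was measured at killing. Analysis was by one-way ANOVA.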
# [25] = Antitumour activity against mouse wild type MCA-205 cells implanted in C57BL/6 mouse assessed as tumor size by measuring cell killing at 5 mg/kg, IT administered starting from day 7 post inoculation and thrice a week for 2 weeks; type: functional
# Method in brief: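 Female C57BL/6 mice (6 weeks old) given subcutaneous MCA205 WT fibrosarcoma in the right flank. From day 7 after inoculation, 5 mg/kg given intratumorally three times per week for two weeks; untreated controls. Tumour area recorded every 3–4 days until ethical endpoints, then tumour size at killing. Groups compared by one-way ANOVA.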
# [26] = Toxicity in C57BL/6 mouse assessed as behavioral changes at 50 to 500 mg/kg, ip and measured upto 30 mins post administration; type: organism-based; conditions: in vivo, 0.5 h, dose 50-500 mg/kg; method in brief: as §2
# [27] = target: Prostaglandin G/H synthase 1 (Homo sapiens) (UniProt P23219); test: Inhibition of COX1 (unknown origin) at 10 uM
compound,measurement,setting,value
COc1ccc(-c2cc(=O)c3c(O)cc(OP(=O)([O-])[O-])c(-c4cc(-c5cc(=O)c6c(O)cc(OP(=O)([O-])[O-])cc6o5)ccc4OC)c3o2)cc1.[Na+].[Na+].[Na+].[Na+],%AUCextra,[1],1.3%
same,Activity,[2],19.5 g
same,Activity,[3],20%
same,remaining at 0.75 h,[4],82.3%
same,microsomal CLint,[5],8 µL/min/mg
same,remaining at 2 h,[6],98.1%
same,fraction unbound at 2 µM,[7],0.02
same,fraction unbound at 2 µM,[8],0.017
same,Activity,[9],35%
same,inhibition,[10],84.8%
same,Tmax,[11],5 min
same,half-life,[12],48 min
same,half-life,[13],66 min
same,half-life,[14],228 min
same,bioavailability,[15],86%
same,MRT last at 24 h,[16],54 min
same,%AUCextra,[17],0.9%
same,Activity,[18],1 g
same,Activity,[19],0.9 g
same,Activity,[20],0.1 g
same,Activity,[21],0.1 g
same,Activity,[22],0.1 g
same,Activity,[23],0.2 g
same,Activity,[24],Active
same,Activity,[25],50%
same,Activity,[26],Non-Toxic
same,inhibition,[27],52.8%
